The source made the active and inactive calls. No cut-off for these calls is given here.
Experiments:
VL51 [1] = assay: Antiproliferative activity against human VL51 cells assessed as cell growth inhibition measured after 72 hrs by MTT assay; format: functional, cell-based; settings: VL51, 72 h
Outline: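 Lymphoma cells grown in RPMI-1640 with 20% FBS, seeded at 5,000–10,000 cells/well by doubling time. Doses 0–10 μM, 1:2 serial dilution, DMSO ≤0.1%, 72 h at 37 °C, 5% CO2. MTT (5 mg/mL stock) added for 4 h, SDS lysis, A570 read against medium-only blanks. IC50 from triplicate assays.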

MOLT-4 = assay: Antiproliferative activity against human MOLT-4 cells assessed as growth inhibition incubated for 72 hrs by MTT assay; format: functional
SR = assay: Antiproliferative activity against human SR cells assessed as growth inhibition incubated for 72 hrs by MTT assay; format: functional
A549 [2] = assay: Induction of cell cycle arrest in human A549 cells assessed as reduction in accumulation of cells at S phase at 1 uM incubated for 24 hrs by PI staining based flow cytometry analysis; format: functional
Outline: (§1)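 Seeding in 6-well plates, 2 mL medium: A549 5×10^4, CCRF-CEM 2.5×10^5, VL51 2.0×10^5. 24 h treatment, A549 detached with trypsin-EDTA. Cells fixed in 70% ice-cold ethanol, PI-labelled, analysed by flow cytometry. Mean of two independent experiments.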

CCRF-CEM = assay: Antiproliferative activity against human CCRF-CEM cells assessed as growth inhibition incubated for 72 hrs by MTT assay; format: functional
KM12 = assay: Antiproliferative activity against human KM12 cells assessed as growth inhibition incubated for 72 hrs by MTT assay; format: functional
HOP-62 = assay: Antiproliferative activity against human HOP-62 cells assessed as growth inhibition incubated for 72 hrs by MTT assay; format: functional
A498 = assay: Antiproliferative activity against human A498 cells assessed as growth inhibition incubated for 72 hrs by MTT assay; format: functional
NCI-H226 = assay: Antiproliferative activity against human NCI-H226 cells assessed as growth inhibition incubated for 72 hrs by MTT assay; format: functional
VL51 [3] = assay: Induction of cell cycle arrest in human VL51 cells assessed as reduction in accumulation of cells at S phase at 1 uM incubated for 24 hrs by PI staining based flow cytometry analysis; format: functional; outline: as §1
EKVX = assay: Antiproliferative activity against human EKVX cells assessed as growth inhibition incubated for 72 hrs by MTT assay; format: functional
HT-29 = assay: Antiproliferative activity against human HT-29 cells assessed as growth inhibition incubated for 72 hrs by MTT assay; format: functional
[4] = Cytotoxicity against resting human PBL cells assessed as inhibition of cell growth measured after 72 hrs by MTT assay; format: toxicity, cell-based; settings: resting human peripheral blood lymphocytes (PBL)
A549 [5] = assay: Antiproliferative activity against human A549 cells assessed as growth inhibition incubated for 72 hrs by MTT assay; format: functional
[6] = Antiproliferative activity against human MINO cells assessed as cell growth inhibition measured after 72 hrs by MTT assay; format: functional, cell-based
Outline: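 Lymphoma cells in RPMI-1640 with 20% FBS, seeded at 5,000–10,000 cells/well depending on doubling time. Exposed for 72 h at 37 °C, 5% CO2 to a 1:2 serial dilution from 0 to 10 μM (DMSO ≤0.1%). MTT from a 5 mg/mL stock was added for 4 h, cells were lysed with 25% SDS, and A570 was read against medium-only blanks. IC50 from triplicate assays.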

VL51 [7] = assay: Antiproliferative activity against human VL51 cells assessed as reduction in cell proliferation at 1 uM measured after 72 hrs by MTT assay relative to control; format: functional; design: scale not given: the % may be the effect or the level left
Outline: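 Single-dose 1 μM screen in lymphoma cells (RPMI-1640, 20% FBS; 5,000–10,000 cells/well), 72 h at 37 °C, 5% CO2, DMSO ≤0.1%. MTT for 4 h, SDS lysis, absorbance at 570 nm. Proliferation expressed as percent of untreated control.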

HCT-15 = assay: Antiproliferative activity against human HCT-15 cells assessed as growth inhibition incubated for 72 hrs by MTT assay; format: functional
786-0 = assay: Antiproliferative activity against human 786-0 cells assessed as growth inhibition incubated for 72 hrs by MTT assay; format: functional
OVCAR-5 = assay: Antiproliferative activity against human OVCAR-5 cells assessed as growth inhibition incubated for 72 hrs by MTT assay; format: functional
SF-268 = assay: Antiproliferative activity against human SF-268 cells assessed as growth inhibition incubated for 72 hrs by MTT assay; format: functional
Tubulin = assay: Inhibition of tubulin assembly (unknown origin); format: protein-complex assay, Homo sapiens
RPMI-8226 = assay: Antiproliferative activity against human RPMI-8226 cells assessed as growth inhibition incubated for 72 hrs by MTT assay; format: functional
SF-539 = assay: Antiproliferative activity against human SF-539 cells assessed as growth inhibition incubated for 72 hrs by MTT assay; format: functional
NCI-H522 = assay: Antiproliferative activity against human NCI-H522 cells assessed as growth inhibition incubated for 72 hrs by MTT assay; format: functional
BT-549 = assay: Antiproliferative activity against human BT-549 cells assessed as growth inhibition incubated for 72 hrs by MTT assay; format: functional
SW-620 = assay: Antiproliferative activity against human SW-620 cells assessed as growth inhibition incubated for 72 hrs by MTT assay; format: functional
MCF7 = assay: Antiproliferative activity against human MCF7 cells assessed as growth inhibition incubated for 72 hrs by MTT assay; format: functional
HCT-116 = assay: Antiproliferative activity against human HCT-116 cells assessed as growth inhibition incubated for 72 hrs by MTT assay; format: functional
VL51 [8] = assay: Induction of cell cycle arrest in human VL51 cells assessed as accumulation of cells at G2/M phase at 1 uM incubated for 24 hrs by PI staining based flow cytometry analysis; format: functional; outline: as §1
IGROV-1 = assay: Antiproliferative activity against human IGROV-1 cells assessed as growth inhibition incubated for 72 hrs by MTT assay; format: functional
OVCAR-8 = assay: Antiproliferative activity against human OVCAR-8 cells assessed as growth inhibition incubated for 72 hrs by MTT assay; format: functional
LOX IMVI = assay: Antiproliferative activity against human LOX IMVI cells assessed as growth inhibition incubated for 72 hrs by MTT assay; format: functional
SK-MEL-5 = assay: Antiproliferative activity against human SK-MEL-5 cells assessed as growth inhibition incubated for 72 hrs by MTT assay; format: functional
NCI-H322M = assay: Antiproliferative activity against human NCI-H322M cells assessed as growth inhibition incubated for 72 hrs by MTT assay; format: functional
RXF 393 = assay: Antiproliferative activity against human RXF 393 cells assessed as growth inhibition incubated for 72 hrs by MTT assay; format: functional
A549 [9] = assay: Induction of cell cycle arrest in human A549 cells assessed as accumulation of cells at G2/M phase at 1 uM incubated for 24 hrs by PI staining based flow cytometry analysis; format: functional; outline: as §1
VL51 [10] = assay: Induction of mitochondrial membrane potential depolarization in human VL51 cells at 0.5 to 1 uM measured after 24 hrs by JC-1 fluorescent dye based flow cytometry analysis; format: functional, cell-based; settings: dose 0.5-1 µM
Outline: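 VL51 cells treated 24 h at 0.5 and 1.0 μM, labelled with JC-1, analysed by flow cytometry in FL1 and FL2 channels.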

| Compound | IC50 (VL51 [1]) | GI50 (MOLT-4) | GI50 (SR) | Activity (A549 [2]) | GI50 (CCRF-CEM) | GI50 (KM12) | GI50 (HOP-62) | GI50 (A498) | GI50 (NCI-H226) | Activity (VL51 [3]) | GI50 (EKVX) | GI50 (HT-29) | IC50 at 72 h [4] | GI50 (A549 [5]) | IC50 [6] | Activity (VL51 [7]) | GI50 (HCT-15) | GI50 (786-0) | GI50 (OVCAR-5) | GI50 (SF-268) | other results |
| --- | --- | --- | --- | --- | --- | --- | --- | --- | --- | --- | --- | --- | --- | --- | --- | --- | --- | --- | --- | --- | --- |
| COc1ccc(Cn2cc3c(c2-c2cc(OC)c(OC)c(OC)c2)CCCc2cnoc2-3)cc1 | 400 nM | 800 nM | 360 nM | Active | 410 nM | 690 nM | 2220 nM | 690 nM | 1990 nM | Active | 3000 nM | 1130 nM | > 10000 nM | 2340 nM | 900 nM | >50% | 480 nM | 670 nM | 3720 nM | 4720 nM | IC50 (Tubulin): > 20000 nM; GI50 (RPMI-8226): 1560 nM; GI50 (SF-539): 700 nM; GI50 (NCI-H522): 980 nM; GI50 (BT-549): 480 nM; GI50 (SW-620): 470 nM; GI50 (MCF7): 440 nM; GI50 (HCT-116): 390 nM; Activity (VL51 [8]): Active; GI50 (IGROV-1): 560 nM; GI50 (OVCAR-8): 4300 nM; GI50 (LOX IMVI): 990 nM; GI50 (SK-MEL-5): 2000 nM; GI50 (NCI-H322M): 3280 nM; GI50 (RXF 393): 660 nM; Activity (A549 [9]): Active; Activity (VL51 [10]): Active |
| COc1ccc(Cn2cc3c(c2-c2cc(OC)c(OC)c(OC)c2)CCCc2cnoc2-3)cc1N | 100 nM | 650 nM | 360 nM | Active | 440 nM | 560 nM | 690 nM | 360 nM | 2540 nM | Active | 2670 nM | 420 nM | > 10000 nM | 950 nM | 400 nM | >50% | 530 nM | 520 nM | 1440 nM | 1450 nM | IC50 (Tubulin): 18000 nM; GI50 (RPMI-8226): 610 nM; GI50 (SF-539): 400 nM; GI50 (NCI-H522): 260 nM; GI50 (BT-549): 250 nM; GI50 (SW-620): 430 nM; GI50 (MCF7): 420 nM; GI50 (HCT-116): 400 nM; Activity (VL51 [8]): Active; GI50 (IGROV-1): 1560 nM; GI50 (OVCAR-8): 1570 nM; GI50 (LOX IMVI): 700 nM; GI50 (SK-MEL-5): 1130 nM; GI50 (NCI-H322M): 840 nM; GI50 (RXF 393): 450 nM; Activity (A549 [9]): Active; Activity (VL51 [10]): Active |

— ChEMBL document CHEMBL5321217, “Identification of pyrrolo[3',4':3,4]cyclohepta[1,2-d][1,2]oxazoles as promising new candidates for the treatment of lymphomas” (Eur J Med Chem, 2023)
